According to ChEMBL document CHEMBL1687689, “Concise syntheses of the abyssinones and discovery of new inhibitors of prostate cancer and MMP-2 expression” (2010):
The source made the active and inactive calls. The calls are words filed in the database; no cut-off is given here.

What was measured:
PC-3M [1] = experiment: (§1) Cytotoxicity in human PC3M cells assessed as inhibition of cell proliferation upto 50 uM after 3 days by MTT assay; format: functional
Procedure, shortened: (§2)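 Metastatic variant PC3-M human prostate cancer cells in exponential growth exposed 3 days to 0−50 μM of each racemate or enantiomer; viability by MTT, absorbance at 540 nm. CC50 derived from the concentration-response. For the 50 μM readout, absorbance at 72 h compared with untreated cells at the start (t = 0 h).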

[2] = as §1; format: functional, PC-3M; procedure, shortened: as §2
[3] = Cytotoxicity in human PC3M cells assessed as inhibition of cell proliferation after 3 days by MTT assay; format: functional; details: PC-3M, 72 h; procedure, shortened: as §2
PC-3M [4] = experiment: Inhibition of MMP-2 mRNA expression in human PC3M cells at 3 uM after 3 days by qRT-PCR analysis relative to untreated control; format: functional; details: 72 h

Compound	inhibition (PC-3M [1])	fold change (FC) [2]	CC50 [3] [µM]	inhibition at 3 µM (PC-3M [4]) [%]
CC(C)=CCc1cc([C@@H]2CC(=O)c3ccc(O)cc3O2)ccc1O	Active			
CC1(C)C=Cc2cc([C@H]3CC(=O)c4ccc(O)cc4O3)ccc2O1	Active			
CC(C)=CCc1cc(C2CC(=O)c3ccc(O)cc3O2)ccc1O (racemic)	Active			
COc1c(CC=C(C)C)cc([C@@H]2CC(=O)c3ccc(O)cc3O2)cc1CC=C(C)C	Active	2	12	
COc1c(CC=C(C)C)cc([C@H]2CC(=O)c3ccc(O)cc3O2)cc1CC=C(C)C	Active		46	
COc1c(CC=C(C)C)cc(C2CC(=O)c3ccc(O)cc3O2)cc1CC=C(C)C (racemic)	Active		33	
CC(C)=CCc1cc([C@H]2CC(=O)c3ccc(O)cc3O2)cc2c1OC(C)(C)C=C2	Active		42	65
CC1(C)C=Cc2cc(C3CC(=O)c4ccc(O)cc4O3)ccc2O1 (racemic)	Active			
CC1(C)C=Cc2cc([C@@H]3CC(=O)c4ccc(O)cc4O3)ccc2O1	Active			
CC(C)=CCc1cc(C2CC(=O)c3ccc(O)cc3O2)cc2c1OC(C)(C)C=C2 (racemic)	Active		57	
CC(C)=CCc1cc([C@H]2CC(=O)c3ccc(O)cc3O2)ccc1O	Active			
